Reference: ChEMBL document CHEMBL1145857, “Toward tissue-selective pancreatic B-cells KATP channel openers belonging to 3-alkylamino-7-halo-4H-1,2,4-benzothiadiazine 1,1-dioxides” (J Med Chem, 2003)

Assays:
Rattus norvegicus [1] = species: Rattus norvegicus; test: Effective dose required for relaxation of the 30 mM KCl-induced contraction of rat aortic rings; assay type: functional; conditions: Aorta, read-out: ED50 (the source's name)
How it was run: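 Endothelium-denuded transverse aortic rings (3–4 mm) from fed Wistar rats (180–220 g); isometric tension by force transducer. After 60 min equilibration, contracted with 30 mM KCl; once stable, drug added cumulatively to maximal relaxation or 0.3 mM. Relaxation as % of KCl contraction; ED50 (50% inhibition of KCl plateau) from dose–response curves; mean ± SEM (n).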

Rattus norvegicus [2] = species: Rattus norvegicus; test: Percent inhibition of residual insulin release from rat pancreatic islets in the presence of 16.7 mM glucose at 10 uM concentration; assay type: functional
How it was run: (§1)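 Islets isolated by collagenase from fed Wistar rats (180–220 g); groups of 10 islets preincubated 30 min at 37 °C in bicarbonate salt medium with 2.8 mM glucose and 0.5% dialyzed albumin under O2/CO2 95:5, then incubated 90 min at 37 °C with 16.7 mM glucose plus drug. Insulin measured by radioimmunoassay against rat insulin standard; residual release as % of drug-free 16.7 mM glucose control; IC50 estimated.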

Rattus norvegicus [3] = species: Rattus norvegicus; test: Concentration required to inhibit insulin release in rat; assay type: functional
Rattus norvegicus [4] = species: Rattus norvegicus; test: Estimated selectivity ratio of ED50 and IC50 in rat was calculated; assay type: functional
Rattus norvegicus [5] = species: Rattus norvegicus; test: Percent inhibition of residual insulin release from rat pancreatic islets in the presence of 16.7 mM glucose at 1 uM concentration; assay type: functional; how it was run: as §1
Rattus norvegicus [6] = species: Rattus norvegicus; test: Percent inhibition of residual insulin release from rat pancreatic islets in the presence of 16.7 mM glucose at 50 uM concentration; assay type: functional; how it was run: as §1
[7] = pKa value determined at 20 °C
Rattus norvegicus [8] = species: Rattus norvegicus; test: Percent inhibition of residual insulin release from rat pancreatic islets in the presence of 16.7mM glucose at 0.1 uM concentration; assay type: functional
How it was run: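 Islets isolated by collagenase from fed Wistar rats (180–220 g). Groups of 10 islets preincubated 30 min at 37 °C in bicarbonate salt medium with 2.8 mM glucose, 0.5% dialyzed albumin, gassed O2/CO2 95:5. Then incubated 90 min at 37 °C with 16.7 mM glucose plus drug. Insulin measured by radioimmunoassay against rat insulin; expressed as % of drug-free 16.7 mM glucose control; mean ± SEM (n).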

| Compound | EC50 (Rattus norvegicus [1]) [µM] | RIS (Rattus norvegicus [2]) [%] | IC50 (Rattus norvegicus [3]) [µM] | Selectivity (Rattus norvegicus [4]) | RIS (Rattus norvegicus [5]) [%] | RIS (Rattus norvegicus [6]) [%] | pKa [7] | RIS (Rattus norvegicus [8]) [%] |
| --- | --- | --- | --- | --- | --- | --- | --- | --- |
| O=S1(=O)NC(NC2CCC2)=Nc2ccc(F)cc21 | 71.8 | 7.8 | 1.3 | 55 | 58.2 | 5.9 |  |  |
| CC(C)C(C)NC1=NS(=O)(=O)c2cc(Cl)ccc2N1 (stereo not drawn) | 1.2 | 62.7 | > 10 | <0.12 | 88.1 | 11 |  |  |
| O=S1(=O)N=C(NC2CC2)Nc2ccc(Cl)cc21 | 190 | 26.6 | 3.4 | 56 | 84 | 5.8 |  |  |
| CCNC1=NS(=O)(=O)c2cc(Cl)ccc2N1 | 39.9 | 10.7 | < 1 | >40 | 29.2 | 2.1 |  |  |
| CNC1=NS(=O)(=O)c2cc(Br)ccc2N1 | 31 | 7.3 | 1.8 | 17 | 69.9 | 6.4 |  |  |
| O=S1(=O)NC(NC2CC2)=Nc2ccc(Br)cc21 | 89.4 | 21.1 | 3.1 | 29 | 85.1 | 4.6 |  |  |
| CCCNC1=NS(=O)(=O)c2cc(Br)ccc2N1 | 5.9 | 34.7 | < 10 | >0.6 |  | 7.1 |  |  |
| O=S1(=O)NC(NC2CC2)=Nc2ccc(F)cc21 | > 300 | 32.5 | 5.1 | >58 | 104.5 | 7.5 |  |  |
| O=S1(=O)NC(NCC2CC2)=Nc2ccc(Cl)cc21 | 41.2 | 65.9 | > 10 | <4 |  | 15.2 |  |  |
| CCCNC1=NS(=O)(=O)c2cc(Cl)ccc2N1 | 55.5 | 14.2 |  | 21 | 83.4 | 3.6 |  |  |
| CCC(CC)NC1=NS(=O)(=O)c2cc(Cl)ccc2N1 | 93.6 | 31.7 | 4.5 | 21 | 93.7 | 8.1 |  |  |
| CC(C)NC1=NS(=O)(=O)c2cc(Cl)ccc2N1 | 36.3 | 4.9 |  | 52 |  | 5.7 | 9.51 |  |
| CC(C)NC1=NS(=O)(=O)c2cc(I)ccc2N1 | 7.7 | 9.6 | 2.1 | 3.7 | 74.8 | 5.6 | 9.28 | 99.2 |
| CCC(C)NC1=NS(=O)(=O)c2cc(F)ccc2N1 (stereo not drawn) | 39.2 | 6.9 | 1.6 | 25 | 64.6 | 5.9 |  |  |
| CCNC1=NS(=O)(=O)c2cc(Br)ccc2N1 | 6.2 | 6.5 | < 1 | >6 | 38.1 | 4.6 |  |  |
| CCNC1=NS(=O)(=O)c2cc(F)ccc2N1 | > 300 | 8.6 | 1 | >300 | 50.8 | 6.3 |  |  |
| CCCNC1=NS(=O)(=O)c2cc(F)ccc2N1 | 166 | 15.1 | 2 | 83 | 69.2 | 7.7 |  |  |
| CC(C)C(C)NC1=NS(=O)(=O)c2cc(I)ccc2N1 (stereo not drawn) | 0.94 | 86.2 | > 50 | <0.02 | 91.9 | 51.7 |  |  |
| CCC(C)NC1=NS(=O)(=O)c2cc(Br)ccc2N1 (stereo not drawn) | 5.6 | 26.8 | 4 | 1.4 | 92.5 | 4 |  |  |
| O=S1(=O)NC(NCC2CC2)=Nc2ccc(F)cc21 | 146 | 39.8 | < 10 | >15 |  | 6.4 |  |  |

| Compound | EC50 (Rattus norvegicus [1]) [µM] | RIS (Rattus norvegicus [2]) [%] | IC50 (Rattus norvegicus [3]) [µM] | Selectivity (Rattus norvegicus [4]) | RIS (Rattus norvegicus [5]) [%] | RIS (Rattus norvegicus [6]) [%] | pKa [7] | RIS (Rattus norvegicus [8]) [%] |
| --- | --- | --- | --- | --- | --- | --- | --- | --- |
| O=S1(=O)NC(NC2CCCC2)=Nc2ccc(F)cc21 | 58 | 6.6 | 1.8 | 32 | 68.8 | 5.4 |  |  |
| O=S1(=O)NC(NC2CCC2)=Nc2ccc(I)cc21 | 22.2 | 30.6 | < 10 | >2.2 |  |  |  |  |
| CNC1=NS(=O)(=O)c2cc(F)ccc2N1 | > 300 | 7.7 | 2.2 | >136 | 76.1 | 5.7 |  |  |
| C=CCNC1=Nc2ccc(F)cc2S(=O)(=O)N1 | > 300 | 12.8 | 2.7 | >111 | 84.1 | 4.1 |  |  |
| CC(C)C(C)NC1=NS(=O)(=O)c2cc(Br)ccc2N1 (stereo not drawn) | 2.6 | 98.4 | > 10 | < 0.26 | 97.2 | 21.4 |  |  |
| CCC(C)NC1=NS(=O)(=O)c2cc(Cl)ccc2N1 (stereo not drawn) | 15.5 | 19.9 | 3.1 | 5 | 85.4 | 5.5 |  |  |
| CNC1=NS(=O)(=O)c2cc(Cl)ccc2N1 | 142 | 4.4 | 1.1 | 129 | 55.1 | 2.4 |  |  |
| CCC(C)NC1=NS(=O)(=O)c2cc(I)ccc2N1 (stereo not drawn) | 1.3 | 64.8 | > 10 | <0.13 | 84.2 | 22.5 |  |  |
| CC(C)NC1=NS(=O)(=O)c2cc(F)ccc2N1 |  | 3.7 | 0.8 | 54 |  | 3.3 | 9.63 |  |
| O=S1(=O)N=C(NC2CCC2)Nc2ccc(Cl)cc21 | 34.9 | 6.4 | 1.3 | 27 | 60.2 | 8.1 |  |  |
| C=CCNC1=Nc2ccc(Br)cc2S(=O)(=O)N1 | 3 | 23.7 | 2.8 | 1.1 | 77.2 | 4.8 |  |  |
| O=S1(=O)NC(NC2CCC2)=Nc2ccc(Br)cc21 | 21.7 | 9.6 | 1.1 | 20 | 54.8 | 6.1 |  |  |
| CCC(C)(C)NC1=NS(=O)(=O)c2cc(Cl)ccc2N1 | 0.29 | 83.2 | > 10 | <0.029 |  |  |  |  |
| CC(C)(C)NC1=NS(=O)(=O)c2cc(Cl)ccc2N1 | 1.4 | 64.4 | > 10 | <0.14 |  |  |  |  |
| CC(C)NC1=NS(=O)(=O)c2cc(Br)ccc2N1 |  | 8.1 | 0.5 | 9.6 |  | 6.7 | 9.41 | 91 |
| CC(C)C(C)NC1=NS(=O)(=O)c2cc(F)ccc2N1 (stereo not drawn) | 26.4 | 10.6 | 2.8 | 9 | 87.7 | 7.9 |  |  |
| C=CCNC1=Nc2ccc(Cl)cc2S(=O)(=O)N1 | 28.9 | 17.3 | 3.1 | 9 | 87.9 | 7.8 |  |  |
| CCC(CC)NC1=NS(=O)(=O)c2cc(I)ccc2N1 | 79.1 | 67 | > 10 | <7.9 |  | 17 |  |  |
| CC1=Nc2ccc(Cl)cc2S(=O)(=O)N1 [DIAZOXIDE] | 22.4 |  |  |  |  | 26.7 |  |  |
| CC(N/C(=N\C#N)Nc1ccncc1)C(C)(C)C (stereo not drawn) [PINACIDIL ANHYDROUS] | 0.35 |  | > 100 |  | 97.7 | 88.8 |  |  |
